Among the data in ChEMBL document CHEMBL3259728, “Design, synthesis and biological evaluation of some novel substituted quinazolines as antitumor agents” (2014) are inhibition of growth values, retold here.

Holding throughout (assay type): functional
The subject of one assay is T47D. Put plainly: Growth inhibition of human T47D cells at 10 uM after 48 hrs by SRB assay. Particulars: read-out: GI. In a few lines: (§1)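 NCI-60 primary one-dose screen run at the US NCI, with human tumour lines from nine cancer types. Compound added once at 10^-5 M, followed by 48 h incubation. End point was sulforhodamine B protein staining read spectrophotometrically. Result given as percent growth of treated cells against untreated controls, reported as % growth inhibition.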
Background: In SRB staining, fixed cells bind dye roughly in proportion to their protein.

A short description of assay [1]: Growth inhibition of human Hs578T cells at 10 uM after 48 hrs by SRB assay. Conditions: Hs-578T, read-out: GI. In a few lines: as §1
The next assay concerns MDA-MB-231. In words: Growth inhibition of human MDA-MB-231 cells at 10 uM after 48 hrs by SRB assay. Particulars: MDA-MB-231, 48 h, read-out: GI. In a few lines: as §1
The subject of the next assay is DU-145. In words: Growth inhibition of human DU145 cells at 10 uM after 48 hrs by SRB assay. Particulars: DU-145, 48 h, read-out: GI. In a few lines:
as §1

The next assay has as its system PC-3. Put plainly: Growth inhibition of human PC3 cells at 10 uM after 48 hrs by SRB assay. Conditions: PC-3, 48 h, read-out: GI. In a few lines:
as §1

The nature of assay [2]: Growth inhibition of human RXF393 cells at 10 uM after 48 hrs by SRB assay. Particulars: RXF 393, 48 h, read-out: GI. In a few lines: as §1
The test system of another assay is ACHN. Put plainly: Growth inhibition of human ACHN cells at 10 uM after 48 hrs by SRB assay. Conditions: read-out: GI. In a few lines:
(§2)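 NCI primary one-dose screen. A single concentration of 10^-5 M was added to the cell culture, followed by 48 h incubation and an SRB protein-dye endpoint read spectrophotometrically. Results are growth percentage relative to untreated control cells, reported as % growth inhibition.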

Assay [3] in a line: Growth inhibition of human OVCAR5 cells at 10 uM after 48 hrs by SRB assay. Conditions: OVCAR-5, 48 h, read-out: GI. In a few lines: as §1
Assay [4] can be described thus: Growth inhibition of human OVCAR4 cells at 10 uM after 48 hrs by SRB assay. Particulars: OVCAR-4, 48 h, read-out: GI. In a few lines:
as §1

A short description of assay [5]: Growth inhibition of human OVCAR3 cells at 10 uM after 48 hrs by SRB assay. Particulars: OVCAR-3, 48 h, read-out: GI. In outline:
as §1

For the next assay, the system named is IGROV-1. Put plainly: Growth inhibition of human IGROV1 cells at 10 uM after 48 hrs by SRB assay. Conditions: IGROV-1, 48 h, read-out: GI. In outline: as §1
Assay [6] in a line: Growth inhibition of human UACC62 cells at 10 uM after 48 hrs by SRB assay. Particulars: UACC-62, 48 h, read-out: GI. In a few lines:
as §1

In the next assay the test system is SK-MEL-5. Put plainly: Growth inhibition of human SK-MEL-5 cells at 10 uM after 48 hrs by SRB assay. Particulars: SK-MEL-5, 48 h, read-out: GI. In outline:
as §1

A further assay concerns SK-MEL-2. Put plainly: Growth inhibition of human SK-MEL-2 cells at 10 uM after 48 hrs by SRB assay. Particulars: SK-MEL-2, 48 h, read-out: GI. In a few lines: as §1
The test system of the next assay is MDA-MB-435. Put plainly: Growth inhibition of human MDA-MB-435 cells at 10 uM after 48 hrs by SRB assay. Particulars: MDA-MB-435, 48 h, read-out: GI. In a few lines:
as §1

The next assay deals with Malme-3M. In words: Growth inhibition of human MALME-3M cells at 10 uM after 48 hrs by SRB assay. Conditions: read-out: GI. In outline: as §1
A further assay concerns KM12. Put plainly: Growth inhibition of human KM12 cells at 10 uM after 48 hrs by SRB assay. Conditions: KM12, 48 h, read-out: GI. In outline: as §1
For a further assay, the system named is NCI-H322M. Put plainly: Growth inhibition of human NCI-H322M cells at 10 uM after 48 hrs by SRB assay. Particulars: read-out: GI. In a few lines: as §1
The next assay has as its system NCI-H226. In words: Growth inhibition of human NCI-H226 cells at 10 uM after 48 hrs by SRB assay. Conditions: NCI-H226, 48 h, read-out: GI. In a few lines: as §1
A short description of assay [7]: Growth inhibition of human EKVX cells at 10 uM after 48 hrs by SRB assay. Conditions: read-out: GI. In outline: as §1
Another assay concerns A549. Put plainly: Growth inhibition of human A549 cells at 10 uM after 48 hrs by SRB assay. Conditions: A549, 48 h, read-out: GI. In a few lines: as §2
The test system of another assay is CCRF-CEM. Put plainly: Growth inhibition of human CCRF-CEM cells at 10 uM after 48 hrs by SRB assay. Particulars: read-out: GI. In a few lines:
as §2

Each structure is given as a SMILES string.

With `Cc1ccc(C(=O)Nc2ccc(Cl)cc2C(=O)NCc2ccccc2)cc1`, the inhibition of growth at 10 µM in the assay on T47D is less than 10%; in assay [1], 21%; with MDA-MB-231, less than 10%; with DU-145, less than 10%; with PC-3, 24%; in assay [2], 13%. Moreover, the inhibition of growth at 10 µM in the assay on ACHN was 14%; in assay [3], less than 10%; in assay [4], 21%; in assay [5] it was less than 10%; in the assay on IGROV-1, 16%; in assay [6], 30%. For the same molecule, the inhibition of growth at 10 µM is 22% with SK-MEL-5; 49% in the assay on SK-MEL-2; 98% in the assay on MDA-MB-435; 12% with Malme-3M; 40% in the assay on KM12; less than 10% in the assay on NCI-H322M. Also, the inhibition of growth at 10 µM was less than 10% in the assay with NCI-H226, 20% in assay [7], 15% in the assay on A549 and 27% in the assay with CCRF-CEM.

Turning to `Cc1ccc(C(=O)Nc2ccc(Cl)cc2C(=O)Nc2ccccc2)cc1`, the inhibition of growth at 10 µM in the assay with T47D is 20%; in assay [1] it was less than 10%; with MDA-MB-231, 16%; in the assay with DU-145, less than 10%; with PC-3 it was 15%; in assay [2] it was less than 10%. Also, the inhibition of growth at 10 µM in the assay on ACHN was 17%; in [3] it was 14%; in assay [4], 11%; in [5] it was less than 10%; in the assay with IGROV-1, less than 10%; in the assay with SK-MEL-5, 13%. Moreover, the inhibition of growth at 10 µM in the assay with SK-MEL-2 was less than 10%; in the assay with MDA-MB-435, 11%; with Malme-3M, 12%; in the assay with KM12 it was less than 10%; in the assay with NCI-H322M, less than 10%; with NCI-H226, less than 10%. Besides, the inhibition of growth at 10 µM (in assay [7]; in the assay on A549) was less than 10% each time.

On to `Cc1ccc(C(=O)Nc2ccc(Cl)cc2C(=O)Nc2ccccn2)cc1`, for which the inhibition of growth at 10 µM with T47D was 20%; in [1], less than 10%; in the assay with MDA-MB-231 it was less than 10%; with DU-145 it was 11%; in the assay with PC-3 it was 23%; in [2] it was less than 10%. Moreover, the inhibition of growth at 10 µM in the assay with ACHN is less than 10%; in assay [3], less than 10%; in assay [4], 22%; in [5], 12%; in the assay with IGROV-1 it was 14%; in assay [6], 16%. Further, the inhibition of growth at 10 µM in the assay on SK-MEL-5 is 39%; in the assay on SK-MEL-2, less than 10%; with MDA-MB-435, 19%; with Malme-3M, less than 10%; with KM12, 11%; with NCI-H322M it was less than 10%. Moreover, the inhibition of growth at 10 µM in the assay with NCI-H226 is less than 10%; in assay [7] it was 12%; in the assay on A549 it was 13%; in the assay with CCRF-CEM it was 29%.

Regarding `Cc1ccc(-c2nc3ccc(Cl)cc3c(=O)n2NC(=O)CN)cc1`, the inhibition of growth at 10 µM in assay [1] is less than 10%; in the assay on MDA-MB-231, less than 10%; in the assay on DU-145, less than 10%; with PC-3, less than 10%; in assay [2], less than 10%; in the assay on ACHN, 14%. Also, the inhibition of growth at 10 µM in assay [3] is 11%; in assay [4], less than 10%; in [5], less than 10%; in the assay on IGROV-1, less than 10%; in assay [6], less than 10%; with SK-MEL-5, less than 10%. For the same molecule, the inhibition of growth at 10 µM in the assay with SK-MEL-2 was less than 10%; in the assay on MDA-MB-435, less than 10%; in the assay on Malme-3M, less than 10%; with KM12, less than 10%; in the assay on NCI-H322M, less than 10%; in the assay on NCI-H226, 11%. Further, the inhibition of growth at 10 µM in assay [7] was 22%; in the assay with A549, less than 10%; in the assay on CCRF-CEM it was 14%.

Consider `Cc1ccc(-c2nc3ccc(Cl)cc3c(=O)n2NC(=O)CNN)cc1`, for which the inhibition of growth at 10 µM was 52% in the assay on T47D; 40% in [1]; 62% in the assay with MDA-MB-231; 28% in the assay with DU-145; 33% in the assay on PC-3; 11% in [2]. Moreover, the inhibition of growth at 10 µM in the assay on ACHN amounted to 42%; in [3], 18%; in assay [4], 80%; in assay [5], 45%; in the assay with IGROV-1, 41%; in [6], 18%. Further, the inhibition of growth at 10 µM in the assay with SK-MEL-5 is 11%; in the assay on SK-MEL-2, less than 10%; in the assay with MDA-MB-435, less than 10%; in the assay on Malme-3M, 14%; with KM12, 21%; with NCI-H322M, 29%. For the same molecule, the inhibition of growth at 10 µM in the assay with NCI-H226 is 35%; in assay [7], 34%; in the assay with A549 it was 23%; in the assay with CCRF-CEM it was less than 10%.

Take `Cc1ccc(C2=Nc3ccc(Cl)cc3C3=NNCC(=O)NN23)cc1`: the inhibition of growth at 10 µM in [1] is less than 10%; in the assay on MDA-MB-231, 11%; with DU-145 it was less than 10%; with PC-3 it was less than 10%; in [2], less than 10%; in the assay with ACHN, less than 10%. The inhibition of growth at 10 µM (in [3]; in assay [4]; in assay [5]; in the assay on IGROV-1; in assay [6]; in the assay with SK-MEL-5) was less than 10% throughout. Moreover, the inhibition of growth at 10 µM with SK-MEL-2, in the assay on MDA-MB-435, in the assay with Malme-3M, in the assay on KM12, with NCI-H322M and in the assay with NCI-H226 was less than 10% throughout. Also, the inhibition of growth at 10 µM in assay [7] was 12%; in the assay with A549, 11%; in the assay on CCRF-CEM, less than 10%.

Turning to `Cc1ccc(-c2nc3ccc(Cl)cc3c3nnnn23)cc1`, the inhibition of growth at 10 µM is 23% with T47D; less than 10% in assay [1]; 27% in the assay on MDA-MB-231; less than 10% in the assay with DU-145; 18% in the assay with PC-3; less than 10% in [2]. Besides, the inhibition of growth at 10 µM is less than 10% with ACHN; less than 10% in assay [3]; less than 10% in assay [4]; 11% in [5]; less than 10% in the assay on IGROV-1; 18% in [6]. The inhibition of growth at 10 µM was less than 10% with SK-MEL-5; less than 10% in the assay on SK-MEL-2; 13% in the assay with MDA-MB-435; less than 10% in the assay with Malme-3M; less than 10% with KM12; less than 10% in the assay on NCI-H322M. The inhibition of growth at 10 µM in the assay on NCI-H226 is less than 10%; in assay [7], 11%; in the assay on A549, 47%; in the assay on CCRF-CEM, less than 10%.
